According to ChEMBL document CHEMBL4513216, “Probing the Open Global Health Chemical Diversity Library for Multistage-Active Starting Points for Next-Generation Antimalarials” (ACS Infect Dis, 2020):

Experiment: Toxicity liver stage against HepG2, at 10uM
Type: cell-based
Design: test concentration 10 uM, cell line HepG2-A16-CD81EGFP
Conditions: human, HepG2-A16-CD81EGFP cells; read-out: INHIBITION
Procedure, shortened: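 Uninfected HepG2-A16-CD81EGFP cells, 3 × 10^3 per well, 1536-well, plated on prespotted compound at 10 μM final, parasite-free screening media added to match infected plates; puromycin 10 μM positive, DMSO 0.5% negative; run in parallel with 48 h PbLuc assay at 37 °C, 5% CO2; viability by CellTiter-Glo luminescence, normalized to controls.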

SMILES | cytotoxicity at 10 µM
O=C(c1ccccc1C1CCNC1)N1CCC(N2CCC(O)CC2)CC1 (centres undefined) | -8.3%
N#Cc1cccnc1N1CCN(S(=O)(=O)NCc2ccccc2)CC1 | 6.1%
CC(=O)Cc1c(C)nn(-c2cncc(N)c2)c1C | -4.05%
N#Cc1cccnc1Oc1cc(F)c(CN2CCCC2)c(Cl)c1 | -13.9%
COCc1nc(CN2CCC3(CCCO3)CCC2=O)no1 (centres undefined) | -10.3%
O=S(=O)(Cc1ccccc1)NCc1ccco1 | 0.0906%
O=C1N(Cc2cccc(F)c2F)CCCC1(O)CNC1CCCC1 (centres undefined) | 13.8%
O=c1oc(-c2ccc(F)cc2)nn1CN1CCSCC1 | 0.449%
Fc1ccc(-c2nnc(CN3CCCC3Cn3cccn3)o2)cc1 (centres undefined) | -5.65%
Cc1csc(C2CCCCN2C(=O)c2cn[nH]c2C)n1 (centres undefined) | -1.53%
Cc1nn(C)c(N(C)C)c1CNCc1ccc2c(c1)OCO2 | -2.51%
COc1ccc(OCCN2CCC(c3ccnn3CCO)CC2)cc1 | -6.9%
CC(C(=O)N1CCCN(c2ncccc2C#N)CC1)n1cncn1 (centres undefined) | -6.54%
CNC(=O)C1CCN(C(=O)NCc2ccc(-c3ccn[nH]3)cc2)CC1 | -4.22%
Cc1cc(C)cc(C2(C(=O)NCC3CCN(CC(F)(F)F)C3)CC2)c1 (centres undefined) | -1.62%
c1ccc2c(N3CCCCC3Cn3cccn3)ncnc2c1 (centres undefined) | -5.33%
Cc1cnn(CC2CN(Cc3nc(C)c(C)o3)CCO2)c1 (centres undefined) | -3.88%
Cc1cnn(CC2CN(Cc3nc(C4CC4)no3)CCO2)c1 (centres undefined) | -4.26%
CN1CCCC1CNC(=O)CCCOc1cccc(F)c1 (centres undefined) | -9.54%
Cc1cc(C)n(CC2CCCN2CCC(=O)Nc2cc(C)on2)n1 (centres undefined) | 1.44%
Cc1ccc(CN(C)C(=O)CN2CCOC(Cn3cccn3)C2)o1 (centres undefined) | -0.906%
c1ccc(-n2cc(CNC3CCc4ncnn4C3)cn2)cc1 (centres undefined) | -26.6%
Cc1cnc(C(=O)NCc2ccnc(N(C)C)c2)cn1 | -1.07%
CC(C)(C)c1cn2nc(N3CCCC3Cn3cccn3)sc2n1 (centres undefined) | -23.8%
CCc1nccn1C1CCCN(C(=O)c2ccc(C(=O)NC)nc2)C1 (centres undefined) | -6.33%
Cc1ccccc1-c1cc(C(=O)NCCN2CCCS2(=O)=O)[nH]n1 | -12.9%
Cc1nc(CNCc2c(C)nn(C)c2N2CCOCC2)cs1 | -7.44%

SMILES | cytotoxicity at 10 µM
CCC(O)CN1CCN(C(=O)c2cccn2Cc2cccs2)CC1 (centres undefined) | -5.74%
Cc1nn(C)c(C)c1C(C)NC(=O)Nc1cccnc1N1CCCC1 (centres undefined) | -6.88%
Cc1noc(C(C)C)c1C(=O)NCCN1CCCCCC1=O | -9.07%
CN(C)C1COC2(CCN(Cc3nccs3)CC2)C1 (centres undefined) | 2.02%
Cc1occc1C(=O)N1C[C@@H]2OCCN(c3ncccn3)[C@@H]2C1 | 7.34%
O=C1CC(c2ccncc2)C2(CCN(C(=O)c3cccc(F)c3)CC2)N1 (centres undefined) | -74.4%
CCN1CCN(C)C2(CCN(Cc3cccc(C)n3)CC2)C1=O | 2%
CCN1CC[C@@]2(C(=O)N3CCOCC3)CCN(C(=O)CC(C)C)CC[C@@H]12 | 3.56%
O=C1CCC2(CCN(Cc3nccs3)CC2)N1Cc1ccccc1 | 1.54%
CCN1CC[C@@]2(C(=O)N(C)C)CCN(C(=O)Cc3ccccc3)CC[C@@H]12 | 4.65%
CN(C)Cc1cnc2n1CCN(C(=O)Cc1ccsc1)CC2 | -3.95%
O=C(c1ccc[nH]1)N1CCc2c(COCc3ccncc3)cncc2C1 | 14.7%
CN(C)C(=O)COC[C@@H]1CC[C@H]2[C@H](CCN2c2ccccn2)O1 | 10%
COC[C@H]1CN(CC2CC2)C(=O)[C@@H]2CCN(Cc3ccoc3)CC[C@H]12 | -2.05%
Cc1ccc(CN2CCOC3(COCCN(C(C)C)C3)C2)s1 (centres undefined) | -0.82%
O=C(NCc1cn2c(n1)CN(Cc1nccs1)CC2)C1CCC1 | 4.61%
Cn1nc(CN2CCCCC2)c2c1CN(Cc1ccoc1)C2 | -0.449%
CN(Cc1ccccn1)C(=O)[C@H]1CO[C@H]2CCN(CC3CC3)C[C@H]2C1 | -105%
c1nc(COCC2CC2)c2n1CCCN(CC1CC1)C2 | -4.77%
CN(Cc1ccco1)Cc1cnc2n1CCN(c1ccccn1)CC2 | -0.48%
COc1ccc(CN2CCOCC3(CCN(C4CCOCC4)C3)C2)cc1 (centres undefined) | 0.466%
CN(C)S(=O)(=O)N1C[C@@H](OCc2cccnc2)[C@H]2OCCC[C@H]21 | 0.74%
O=C(Cc1ccccc1)N1Cc2nccn2CC(CN2CCCC2)C1 (centres undefined) | -101%
Cn1cc(CN2CCCC3(CCN(C(=O)c4ccccn4)C3)C2)cn1 (centres undefined) | -66.9%
O=C(NC1CC1)[C@H]1C[C@H]2OCC[C@H]2N(Cc2cccc3ccccc23)C1 | 2.64%
CN(C)C(=O)N1C[C@H]2CC[C@@H](C1)N(Cc1nnc(-c3ccco3)o1)C2 | 5.9%
CC(C)CCN1C[C@@H]2C[C@H](C(=O)NCc3ccccc3)[C@H](C1)O2 | -2%
